Calls of active or inactive are those of the source. The calls are words filed in the database; no cut-off is given here.
Tests used:
[1] = Stability in human plasma by LC/MS/MS analysis; assay type: ADME, cell-free; settings: read-out: Stability
Summary of the method: (§1)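 Incubation in human plasma at 37 °C for 15, 60 and 120 min. Quantitation by LC/MS/MS in MRM mode, with results expressed as percent remaining of initial concentration.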

Plasma = assay: Stability in human plasma assessed as compound remaining by LC/MS/MS analysis; assay type: ADME, cell-free; summary of the method: as §1
[2] = Apparent solubility after 1 day by nephelometry-based method; assay type: physicochemical
Summary of the method: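 DMSO stock at 10 mM prepared on day 1. Tested at 8 concentrations in triplicate. Assay run on day 1 and read on day 2.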

MDA-MB-231 [3] = assay: Sensitization of 100 ng/mLTRAIL-induced apoptosis in human MDA-MB-231 cells assessed as combination index at 10 uM after 24 hrs by ATPlite assay; assay type: functional
MDA-MB-231 [4] = assay: Sensitization of 50 ng/mL TRAIL-induced apoptosis in human MDA-MB-231 cells assessed as combination index at 5 uM after 24 hrs by ATPlite assay; assay type: functional
MEF [5] = assay: Inhibition of wild type MEF proliferation assessed as cell viability at 5 to 45 uM after 24 hrs by ATPlite assay relative to control; assay type: cell-based; settings: mouse
MDA-MB-231 [6] = assay: Sensitization of 90 ng/mL TRAIL-induced apoptosis in human MDA-MB-231 cells assessed as combination index at 9 uM after 24 hrs by ATPlite assay; assay type: functional
[7] = Metabolic stability in liver microsomes assessed as intrinsic clearance after 30 mins by LC/MS/MS analysis in presence of NADPH; assay type: ADME, Microsome; settings: 0.5 h
[8] = Permeability by PAMPA method; assay type: ADME
[9] = Metabolic stability in liver microsomes assessed as half life after 30 mins by LC/MS/MS analysis in presence of NADPH; assay type: ADME, Microsome
MDA-MB-231 [10] = assay: Sensitization of 120 ng/mL TRAIL-induced apoptosis in human MDA-MB-231 cells assessed as combination index at 12 uM after 24 hrs by ATPlite assay; assay type: functional
MDA-MB-231 [11] = assay: Increase in caspase-3 activation in human MDA-MB-231 cells at 5 to 20 uM after 24 hrs by MSD assay; assay type: functional, cell-based
MEF [12] = assay: Inhibition of XIAP knockout MEF proliferation assessed as cell viability after 24 hrs by ATPlite assay relative to control; assay type: functional, cell-based; settings: Mus musculus
MDA-MB-231 [13] = assay: Sensitization of 130 ng/mL TRAIL-induced apoptosis in human MDA-MB-231 cells assessed as combination index at 13 uM after 24 hrs by ATPlite assay; assay type: functional
MDA-MB-231 [14] = assay: cells; settings: Homo sapiens, MDA-MB-231, 48 h
[15] = target: E3 ubiquitin-protein ligase XIAP (Homo sapiens, UniProt P98170); assay: Binding affinity to histidine6-tagged human XIAP Bir3 domain expressed in Escherichia coli BL21(DE3)
Chain of E3 ubiquitin-protein ligase XIAP (P98170 whole entry, the tested form may be a part): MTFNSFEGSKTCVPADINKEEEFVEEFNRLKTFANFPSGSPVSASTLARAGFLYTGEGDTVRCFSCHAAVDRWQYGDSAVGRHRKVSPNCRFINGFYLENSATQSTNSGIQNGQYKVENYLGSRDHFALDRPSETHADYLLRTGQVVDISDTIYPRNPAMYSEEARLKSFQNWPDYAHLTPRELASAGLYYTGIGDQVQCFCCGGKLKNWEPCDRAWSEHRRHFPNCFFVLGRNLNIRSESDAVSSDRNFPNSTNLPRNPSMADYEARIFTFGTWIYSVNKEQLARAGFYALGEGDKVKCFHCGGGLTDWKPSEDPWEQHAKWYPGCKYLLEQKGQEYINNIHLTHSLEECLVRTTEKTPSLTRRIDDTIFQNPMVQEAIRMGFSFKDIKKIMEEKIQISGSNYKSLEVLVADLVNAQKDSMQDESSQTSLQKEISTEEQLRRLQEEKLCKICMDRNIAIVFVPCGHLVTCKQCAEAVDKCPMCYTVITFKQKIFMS
Summary of the method: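 Binding to 15N-labelled Bir3 was measured by 2D [15N,1H]-HSQC NMR titration at 300 K. Samples held 0.1 mM protein in 100 mM potassium phosphate pH 7.0 with 5% DMSO and 7% D2O. At least six ligand concentrations were used. Kd came from a non-linear least-squares fit of fractional shift change (p) against ligand concentration.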

Compound `CN[C@@H](C)C(=O)Nc1ccc(Oc2ccc(OC)cc2)c(C(=O)NCc2csc(-c3cccs3)n2)c1` has a half-life [1] of over 120 min, a Stability (Plasma) of 93.9% and a solubility kinetic at 24 h [2] of over 100 µg/mL. The Activity (MDA-MB-231 [3]) was 0.41, the Activity (MDA-MB-231 [4]) was 0.44 and the Activity (MEF [5]) was “Toxic”. For the same compound, the Activity (MDA-MB-231 [6]) was 0.4, the clearance [7] was 47.7 µL/min/mg and the permeability [8] was 27%. For the same compound, the half-life [9] was 14.5 min, the Activity (MDA-MB-231 [10]) was 0.27 and the Activity (MDA-MB-231 [11]) was “Active”. The Activity (MEF [12]) was “Active” and the Activity (MDA-MB-231 [13]) was 0.32.
With `CC[C@H](C)[C@H](NC(=O)[C@@H]1CCCN1C(=O)[C@@H](NC(=O)[C@H](C)N)C(C)C)C(=O)O` the IC50 (MDA-MB-231 [14]) was over 50 µM.
With `C[C@H](N)C(=O)Nc1ccc(Oc2ccccc2Cl)cc1` the Kd [15] was 200 µM.

Reference: ChEMBL document CHEMBL1152296, “Fragment-based design of small molecule X-linked inhibitor of apoptosis protein inhibitors” (J Med Chem, 2008)
